In ChEMBL document CHEMBL1155589, “Use of COMPARE analysis to discover new natural product drugs: isolation of camptothecin and 9-methoxycamptothecin from a new source” (J Nat Prod, 2000):
≈ marks a conversion by molar mass, not a printed value.

Assays:
Format in all cases: functional, organism-based
Saccharomyces cerevisiae [1] = assay: Growth inhibition of RAD52 deficient Saccharomyces cerevisiae RS322 in glucose medium after 48 hrs
In short: (§1)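 Strains: RS321N (rad52 top1) carrying a single-copy plasmid with human TOP1 under the GAL1 promoter; RS321NYCp50 (vector control, tested in galactose); RS322N (rad52). Cells diluted to OD600 0.01 in synthetic minimal medium with glucose or galactose. Compounds added in DMSO (final <1%). Incubated 48 h at 30 °C in a humidified chamber. Read as background-subtracted OD595. Growth decrease relative to drug-free wells, from concentration-response, gave IC50.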

Saccharomyces cerevisiae [2] = assay: Growth inhibition of RAD52 deficient Saccharomyces cerevisiae RS322 carrying pRAD52 in glucose medium after 48 hrs
Saccharomyces cerevisiae [3] = assay: Growth inhibition of RAD52 deficient Saccharomyces cerevisiae RS322 carrying pRAD52 in galactose medium after 48 hrs
Saccharomyces cerevisiae [4] = assay: Growth inhibition of RAD52/topoisomerase 1 deficient Saccharomyces cerevisiae RS321N harbouring plasmid containing human topoisomerase 1 in glucose medium after 48 hrs; in short: as §1
Saccharomyces cerevisiae [5] = assay: Growth inhibition of Saccharomyces cerevisiae RS321N containing YCp50 vector plasmid after 48 hrs; in short: as §1
Saccharomyces cerevisiae [6] = assay: Growth inhibition of RAD52/topoisomerase 1 deficient Saccharomyces cerevisiae RS321N harbouring plasmid containing human topoisomerase 1 in galactose medium after 48 hrs; in short: as §1
Saccharomyces cerevisiae [7] = assay: Growth inhibition of Saccharomyces cerevisiae expressing wild type erg6 in glucose medium after 48 hrs
Saccharomyces cerevisiae [8] = assay: Growth inhibition of RAD52/topoisomerase-1 deficient Saccharomyces cerevisiae RS321 in glucose medium after 48 hrs; in short: as §1

| Compound | IC50 (Saccharomyces cerevisiae [1]) [µg/mL] | IC50 (Saccharomyces cerevisiae [2]) [µg/mL] | IC50 (Saccharomyces cerevisiae [3]) [µg/mL] | IC50 (Saccharomyces cerevisiae [4]) [µg/mL] | IC50 (Saccharomyces cerevisiae [5]) [µg/mL] | IC50 (Saccharomyces cerevisiae [6]) [µg/mL] | IC50 (Saccharomyces cerevisiae [7]) [µg/mL] | IC50 (Saccharomyces cerevisiae [8]) [µg/mL] |
| --- | --- | --- | --- | --- | --- | --- | --- | --- |
| CC[C@@]1(O)C(=O)OCc2c1cc1n(c2=O)Cc2cc3ccccc3nc2-1 [CAMPTOTHECIN] | 0.06 (≈ 0.172 µM) | > 100 | 0.18 (≈ 0.517 µM) | > 100 | 0.16 (≈ 0.459 µM) | 0.014 (≈ 0.0402 µM) | > 100 | > 100 |
| CC[C@@]1(O)C(=O)OCc2c1cc1n(c2=O)Cc2cc3c(CN(C)C)c(O)ccc3nc2-1 [TOPOTECAN] |  |  |  | > 100 |  | 9.9 (≈ 23.5 µM) |  |  |
